Test results reported in ChEMBL document CHEMBL2429739, “Double-targeting using a TrkC ligand conjugated to dipyrrometheneboron difluoride (BODIPY) based photodynamic therapy (PDT) agent” (J Med Chem, 2013).
Activity calls are given as the source filed them. No cut-off for these calls is given here.

Columns and labels:
NIH3T3 [1] = test: Cytotoxicity against mouse NIH/3T3 cells expressing TrkC assessed as cell viability incubated for 2 hrs followed by 7.3 J/cm'2 halogen light irradiation measured after 24 hrs by MTT assay; assay type: functional, cell-based; settings: for IC50: NIH3T3, light or radiation study
Summary of the method: (§1)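 Cells seeded overnight at about 10,000/well (NIH3T3-TrkC) or 7000/well (NIH3T3-WT, SY5Y). Agent applied at 0.02–2 μM final in protein-free PFHM-II medium (<0.001% DMSO) for 2 h. Cells washed and given fresh medium, then irradiated with >480 nm halogen light at 12.2 mW/cm2 (7.3 J/cm2, 10 min). After 24 h, MTT added for 3.5 h; OD read at 570 nm. % dead = 100 − (OD treated/OD control)×100; three runs.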

NIH3T3 [2] = test: Cytotoxicity against wild type mouse NIH/3T3 cells assessed as cell viability after 2 hrs followed by 7.3 J/cm'2 halogen light irradiation measured after 24 hrs by MTT assay; assay type: cell-based; settings: nih3t3, 24 h; summary of the method: as §1
[3] = Cellular uptake in endoplasmic reticulum of mouse NIH/3T3 cells expressing TrkC at 1 uM after 12 hrs by confocal microscopy; assay type: ADME, cell-based; settings: nih3t3, 12 h
Summary of the method: (§2)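 NIH3T3-TrkC cells (grown in DMEM/F12 with G418 and 10% newborn calf serum) incubated with agent at 1 μM for 12 h at 37 °C, then PBS-washed. Co-stained with LysoTracker Red 500 nM for 30 min at 37 °C, or with MitoTracker Deep Red / ER-Tracker Blue-White at 100 nm for 15 min. Washed again, then live cells imaged by multiphoton confocal Z-stacks in 0.5 μm steps.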

NIH3T3 [4] = test: Cellular uptake in mouse NIH/3T3 cells expressing TrkC at 0.5 uM after 2 hrs by confocal microscopy; assay type: ADME, cell-based; settings: nih3t3, 2 h
Summary of the method: (§3)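 TrkC-transfected or wild-type NIH3T3 cells exposed to agent at 0.5 μM in supernatant for 2 h. Cells washed three times with PBS, then imaged live by confocal microscopy. Intracellular fluorescence intensity was quantified over 100 cells.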

Mus musculus = test: Toxicity in mouse under dark condition at 100 mg/kg after 12 days; assay type: organism-based; parameters: dose 100 mg/kg; settings: in vivo, 288 h
[5] = Cytotoxicity against human SH-SY5Y cells expressing TrkC assessed as cell viability after 2 hrs followed by 7.3 J/cm'2 halogen light irradiation measured after 24 hrs by MTT assay; assay type: functional, cell-based; settings: light or radiation study; summary of the method: as §1
NIH3T3 [6] = test: Cytotoxicity against mouse NIH/3T3 cells expressing TrkC assessed as cell viability incubated for 2 hrs followed by 7.3 J/cm'2 halogen light irradiation measured after 24 hrs by MTT assay in presence of 3.5 nM of NT3; assay type: functional, cell-based
Summary of the method: (§4)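 NIH3T3-TrkC cells treated for 2 h with agent (0.02–2 μM) together with a constant 20 μM IY-IY or 3.5 nM NT-3 competitor. Cells washed, then irradiated at >480 nm, 12.2 mW/cm2, 7.3 J/cm2. After 24 h, viability read by MTT (OD 570 nm) and expressed as % dead cells; three runs.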

NIH3T3 [7] = test: Dark cytotoxicity against mouse NIH/3T3 cells expressing TrkC assessed as cell viability by MTT assay; assay type: cell-based
Summary of the method: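 NIH3T3-TrkC cells given the same 2 h agent treatment and wash as in the light assay, but kept without illumination. Viability measured by MTT; three runs.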

[8] = Cellular uptake in mitochondria of mouse NIH/3T3 cells expressing TrkC at 1 uM after 12 hrs by confocal microscopy; assay type: ADME; settings: nih3t3, 12 h; summary of the method: as §2
[9] = Cellular uptake in lysosome of mouse NIH/3T3 cells expressing TrkC at 1 uM after 12 hrs by confocal microscopy; assay type: ADME, cell-based; settings: nih3t3, 12 h; summary of the method: as §2
NIH3T3 [10] = test: Cytotoxicity against mouse NIH/3T3 cells expressing TrkC assessed as cell viability incubated for 2 hrs followed by 7.3 J/cm'2 halogen light irradiation measured after 24 hrs by MTT assay in presence of 20 uM of IY-IY; assay type: functional, cell-based; summary of the method: as §4
NIH3T3 [11] = test: Cellular uptake in wild type mouse NIH/3T3 cells at 0.5 uM after 2 hrs by confocal microscopy; assay type: ADME, cell-based; settings: nih3t3, 2 h; summary of the method: as §3

Row | Drug uptake [3] | Drug uptake (NIH3T3 [4]) | Drug uptake [8] | Drug uptake [9] | Drug uptake (NIH3T3 [11]) | SMILES | Activity (NIH3T3 [1]) | IC50 (NIH3T3 [1]) [µM] | Activity (NIH3T3 [2]) | Activity (Mus musculus) | IC50 [5] [µM] | Activity (NIH3T3 [6]) | Activity (NIH3T3 [7]) | Activity (NIH3T3 [10])
1 | Not Active | Active | Not Active | Active | Not Active | CC[C@H](C)[C@H](N)c1cn([C@@H](Cc2ccc(O)cc2)C(=O)N2CCN(c3nc(NCCOCCOCCOCc4cn(CCCC5=C6C(C)=C(I)C(C)=[N+]6[B-](F)(F)n6c(C)c(I)c(C)c65)nn4)nc(N4CCN(C(=O)[C@H](Cc5ccc(O)cc5)n5cc([C@@H](N)[C@@H](C)CC)nn5)CC4)n3)CC2)nn1 | Dose-dependent effect | 0.35 | Active | Non-toxic | 0.15 | Active | Non-toxic | Active
2 | – | Not Active | – | – | – | CC[C@H](C)[C@@H](C(=O)N1CCN(c2nc(NCCOCCOCCOCc3cn(CCCC4=C5C(C)=C(I)C(C)=[N+]5[B-](F)(F)n5c(C)c(I)c(C)c54)nn3)nc(N3CCN(C(=O)[C@H]([C@@H](C)CC)n4cc([C@@H](N)Cc5ccc(O)cc5)nn4)CC3)n2)CC1)n1cc([C@@H](N)Cc2ccc(O)cc2)nn1 | – | > 2 | – | – | – | – | – | –
